Molecules are shown by their SMILES. Activity calls are given as the source filed them. The calls are words filed in the database; no cut-off is given here.

What is called inhibition is the share of the control response that was lost under treatment. For orientation: IC50 means the concentration that gives 50% inhibition. Read a low IC50 as inhibition by little substance.

The target of assay [1] is Glutamate receptor ionotropic, NMDA 2B (Rattus norvegicus) (UniProt Q00960). Nature of the assay: Displacement of [3H]ifenprodil from Wistar rat cerebral cortex GluN2B receptor at 0.1 uM after 120 mins relative to control. The assay is classed as tissue-based. In a few lines: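 Male Wistar-derived rat cerebral cortex membranes (175 ± 25 g rats) in Tris-HCl pH 7.4. […] Filtration, washing and counting followed. Test compounds were run at three concentrations in duplicate, with 0.1 μM used for % inhibition.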
Glutamate receptor ionotropic, NMDA 2B (Rattus norvegicus), sequence (Q00960 27-1482 limits assumed): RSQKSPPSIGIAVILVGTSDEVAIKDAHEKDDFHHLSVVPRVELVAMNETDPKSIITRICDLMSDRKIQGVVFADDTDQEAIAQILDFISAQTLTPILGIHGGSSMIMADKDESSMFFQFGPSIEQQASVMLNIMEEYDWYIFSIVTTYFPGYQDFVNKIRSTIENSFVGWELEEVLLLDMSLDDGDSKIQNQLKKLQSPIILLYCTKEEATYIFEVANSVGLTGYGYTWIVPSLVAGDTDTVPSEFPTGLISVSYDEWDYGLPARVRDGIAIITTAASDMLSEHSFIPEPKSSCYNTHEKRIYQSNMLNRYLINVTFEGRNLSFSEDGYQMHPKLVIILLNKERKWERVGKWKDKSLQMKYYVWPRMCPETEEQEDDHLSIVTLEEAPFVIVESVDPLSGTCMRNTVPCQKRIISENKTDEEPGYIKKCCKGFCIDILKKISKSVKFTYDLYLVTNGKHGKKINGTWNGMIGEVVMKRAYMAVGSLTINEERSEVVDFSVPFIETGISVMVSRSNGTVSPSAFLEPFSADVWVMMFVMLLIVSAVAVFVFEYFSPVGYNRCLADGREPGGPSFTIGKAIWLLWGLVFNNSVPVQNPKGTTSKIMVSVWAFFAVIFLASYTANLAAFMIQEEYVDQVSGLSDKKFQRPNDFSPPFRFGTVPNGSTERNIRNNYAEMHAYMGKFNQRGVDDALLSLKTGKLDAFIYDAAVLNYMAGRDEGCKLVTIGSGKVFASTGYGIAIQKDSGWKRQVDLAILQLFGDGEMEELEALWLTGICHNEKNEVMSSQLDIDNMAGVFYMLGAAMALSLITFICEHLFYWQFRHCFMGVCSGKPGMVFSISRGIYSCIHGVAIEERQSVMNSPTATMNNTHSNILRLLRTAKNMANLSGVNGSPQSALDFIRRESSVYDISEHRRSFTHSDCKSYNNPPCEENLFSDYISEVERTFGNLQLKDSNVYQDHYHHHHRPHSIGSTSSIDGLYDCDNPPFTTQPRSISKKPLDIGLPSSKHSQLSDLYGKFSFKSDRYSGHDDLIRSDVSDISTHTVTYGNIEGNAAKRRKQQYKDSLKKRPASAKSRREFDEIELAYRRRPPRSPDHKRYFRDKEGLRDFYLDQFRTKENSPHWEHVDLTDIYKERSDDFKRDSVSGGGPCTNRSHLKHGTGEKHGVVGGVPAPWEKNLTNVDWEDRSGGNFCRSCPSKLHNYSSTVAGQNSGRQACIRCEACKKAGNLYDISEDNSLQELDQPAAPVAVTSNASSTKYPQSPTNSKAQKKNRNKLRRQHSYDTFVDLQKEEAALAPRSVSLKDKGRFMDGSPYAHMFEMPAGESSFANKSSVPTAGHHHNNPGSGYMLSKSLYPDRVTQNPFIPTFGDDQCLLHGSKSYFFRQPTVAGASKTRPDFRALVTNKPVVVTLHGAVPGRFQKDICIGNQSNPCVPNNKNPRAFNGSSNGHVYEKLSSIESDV
On the technique in general: In a radioligand displacement assay an active substance lowers the binding of a labelled ligand.

The target is the same in assay [2]. The experiment in a line: Displacement of [3H]ifenprodil from Wistar rat cerebral cortex GluN2B receptor at 0.1 uM relative to control.
The test system of assay [3] is Mus musculus. Nature of the assay: Anticonvulsant activity in DBA/2 mouse assessed as prevention of audiogenic seizures at 100 umol/kg, ip administered 30 mins prior to testing. The assay is classed as functional, organism-based. In a few lines: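 DBA/2 mice genetically prone to sound-induced seizures (8-12 g, 22-25 days old), groups of 10 of either sex. Dosed ip in fresh 50% DMSO/50% sterile saline, or vehicle alone. After 30 min, 60 s habituation under a dome, then auditory stimulus (12-16 kHz, 109 dB) for 60 s or until tonic extension. Latency to and incidence of wild running, clonus, tonic phases were scored; incidence compared by Fisher's exact test.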

Assay [4] concerns the target Glutamate receptor ionotropic, NMDA 2B (Rattus norvegicus, UniProt Q00960). The experiment in a line: Displacement of [3H]ifenprodil from Wistar rat cerebral cortex GluN2B receptor after 120 mins. Format: tissue-based.

Glutamate receptor ionotropic, NMDA 2B, sequence (Q00960 whole entry): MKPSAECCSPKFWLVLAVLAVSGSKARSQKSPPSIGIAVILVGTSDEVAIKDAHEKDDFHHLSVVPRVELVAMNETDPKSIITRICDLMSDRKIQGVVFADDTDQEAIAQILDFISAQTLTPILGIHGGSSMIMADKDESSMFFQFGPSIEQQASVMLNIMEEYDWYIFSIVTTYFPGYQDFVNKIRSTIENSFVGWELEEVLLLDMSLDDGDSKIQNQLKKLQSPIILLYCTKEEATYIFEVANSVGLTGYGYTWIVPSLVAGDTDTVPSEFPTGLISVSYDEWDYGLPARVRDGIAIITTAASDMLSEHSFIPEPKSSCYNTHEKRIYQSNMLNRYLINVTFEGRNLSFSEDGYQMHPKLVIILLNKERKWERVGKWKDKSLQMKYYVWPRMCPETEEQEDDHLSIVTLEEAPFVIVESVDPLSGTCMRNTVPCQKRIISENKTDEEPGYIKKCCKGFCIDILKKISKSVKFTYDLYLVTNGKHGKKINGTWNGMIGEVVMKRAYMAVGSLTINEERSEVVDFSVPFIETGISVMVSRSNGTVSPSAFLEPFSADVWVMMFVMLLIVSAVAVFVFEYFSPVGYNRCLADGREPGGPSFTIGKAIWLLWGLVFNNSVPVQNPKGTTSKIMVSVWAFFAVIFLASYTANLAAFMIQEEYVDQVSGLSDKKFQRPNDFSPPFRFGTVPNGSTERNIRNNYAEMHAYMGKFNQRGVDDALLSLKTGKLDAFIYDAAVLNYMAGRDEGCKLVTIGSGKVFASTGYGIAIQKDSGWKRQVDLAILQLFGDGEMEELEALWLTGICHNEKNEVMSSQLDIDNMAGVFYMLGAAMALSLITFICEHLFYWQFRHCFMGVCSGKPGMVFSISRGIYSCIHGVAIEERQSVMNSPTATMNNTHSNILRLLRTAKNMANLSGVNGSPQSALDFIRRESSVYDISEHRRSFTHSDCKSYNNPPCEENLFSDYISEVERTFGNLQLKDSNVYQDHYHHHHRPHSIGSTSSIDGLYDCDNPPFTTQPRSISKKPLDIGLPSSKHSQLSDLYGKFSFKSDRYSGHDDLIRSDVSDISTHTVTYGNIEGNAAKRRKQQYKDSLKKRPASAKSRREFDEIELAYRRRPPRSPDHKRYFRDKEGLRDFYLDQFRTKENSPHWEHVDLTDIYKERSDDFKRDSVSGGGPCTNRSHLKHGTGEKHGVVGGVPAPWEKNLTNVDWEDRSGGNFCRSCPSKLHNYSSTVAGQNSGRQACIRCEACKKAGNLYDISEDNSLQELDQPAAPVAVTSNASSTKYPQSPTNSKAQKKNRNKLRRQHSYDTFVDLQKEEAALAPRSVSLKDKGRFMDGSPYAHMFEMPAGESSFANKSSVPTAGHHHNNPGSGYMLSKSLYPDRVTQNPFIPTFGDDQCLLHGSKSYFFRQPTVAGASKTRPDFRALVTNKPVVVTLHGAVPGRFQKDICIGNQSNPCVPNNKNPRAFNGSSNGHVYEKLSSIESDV

In turn, `O=C(Cc1c[nH]c2ccc(O)cc12)N1CCC(Cc2ccccc2)CC1` displayed an inhibition in assay [1] of 5%.

Regarding `O=C(CN1CCC(Cc2ccccc2)CC1)c1c[nH]c2ccc(O)cc12`, the inhibition in assay [2] turned out to be 75%.

For the compound `O=C(CN1CCC(Oc2ccccc2)CC1)c1c[nH]c2ccc(O)cc12`, the inhibition in assay [1] is 9%.

Turning to `CCc1ccc(CC2CCN(CC(=O)c3c[nH]c4ccc(O)cc34)CC2)cc1`, the outcome in assay [3] was inactive. In addition, in assay [4], the IC50 is 71 nM. In addition, the inhibition in assay [1] came to 75%.

As to `Cc1ccc(CC2CCN(CC(=O)c3c[nH]c4ccc(O)cc34)CC2)cc1`, the outcome in assay [3] was inactive. In addition, the concentration for half-maximal inhibition (IC50) in assay [4] stood at 83 nM. The inhibition in assay [1] amounted to 66%.

As for `Oc1ccc2[nH]cc(CCN3CCC(Cc4ccccc4)CC3)c2c1`, the inhibition in assay [1] was 42%.

`COc1ccc(CC2CCN(CC(=O)c3c[nH]c4ccc(O)cc34)CC2)cc1` came in with an IC50 in assay [4] of 1280 nM. Moreover, the inhibition in assay [1] came to 16%.

On to `Cc1ccc(CC2CCN(CC(=O)c3c[nH]c4ccc(O)cc34)CC2)cc1C`, for which, in assay [4], the IC50 came to 3330 nM. In assay [1], this compound showed an inhibition of less than 5%.

As for `O=C(Cc1c[nH]c2ccc(O)cc12)N1CCC(Cc2ccc(F)cc2)CC1`, in assay [1], the inhibition worked out at 19%.

(Values after ChEMBL document CHEMBL3763100, “Structure-guided design of new indoles as negative allosteric modulators (NAMs) of N-methyl-D-aspartate receptor (NMDAR) containing GluN2B subunit” (Bioorg Med Chem, 2016).)
